# Screening results: PubChem BioAssay, The Scripps Research Institute Molecular Screening Center
# Sampled rows, rich in hits. Any-hit rate of the full collection: about 3.4%.
# ROCK2 inh – ROCK2 (human) kinase inhibition | O75116 | purified ROCK2, Kinase-Glo ATP depletion luminescence | inhibition, % at 6 µM | hit rate 0.35% among 60,000 | AID 604;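 active = inhibition above the screen-wide mean inhibition plus 3 SD, cut at about 18% in these data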;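 note: plate controls were DMSO wells for no effect and Y-27632 control wells after no-enzyme background subtraction for full effect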
# Target sequence (O75116 whole entry, looked up): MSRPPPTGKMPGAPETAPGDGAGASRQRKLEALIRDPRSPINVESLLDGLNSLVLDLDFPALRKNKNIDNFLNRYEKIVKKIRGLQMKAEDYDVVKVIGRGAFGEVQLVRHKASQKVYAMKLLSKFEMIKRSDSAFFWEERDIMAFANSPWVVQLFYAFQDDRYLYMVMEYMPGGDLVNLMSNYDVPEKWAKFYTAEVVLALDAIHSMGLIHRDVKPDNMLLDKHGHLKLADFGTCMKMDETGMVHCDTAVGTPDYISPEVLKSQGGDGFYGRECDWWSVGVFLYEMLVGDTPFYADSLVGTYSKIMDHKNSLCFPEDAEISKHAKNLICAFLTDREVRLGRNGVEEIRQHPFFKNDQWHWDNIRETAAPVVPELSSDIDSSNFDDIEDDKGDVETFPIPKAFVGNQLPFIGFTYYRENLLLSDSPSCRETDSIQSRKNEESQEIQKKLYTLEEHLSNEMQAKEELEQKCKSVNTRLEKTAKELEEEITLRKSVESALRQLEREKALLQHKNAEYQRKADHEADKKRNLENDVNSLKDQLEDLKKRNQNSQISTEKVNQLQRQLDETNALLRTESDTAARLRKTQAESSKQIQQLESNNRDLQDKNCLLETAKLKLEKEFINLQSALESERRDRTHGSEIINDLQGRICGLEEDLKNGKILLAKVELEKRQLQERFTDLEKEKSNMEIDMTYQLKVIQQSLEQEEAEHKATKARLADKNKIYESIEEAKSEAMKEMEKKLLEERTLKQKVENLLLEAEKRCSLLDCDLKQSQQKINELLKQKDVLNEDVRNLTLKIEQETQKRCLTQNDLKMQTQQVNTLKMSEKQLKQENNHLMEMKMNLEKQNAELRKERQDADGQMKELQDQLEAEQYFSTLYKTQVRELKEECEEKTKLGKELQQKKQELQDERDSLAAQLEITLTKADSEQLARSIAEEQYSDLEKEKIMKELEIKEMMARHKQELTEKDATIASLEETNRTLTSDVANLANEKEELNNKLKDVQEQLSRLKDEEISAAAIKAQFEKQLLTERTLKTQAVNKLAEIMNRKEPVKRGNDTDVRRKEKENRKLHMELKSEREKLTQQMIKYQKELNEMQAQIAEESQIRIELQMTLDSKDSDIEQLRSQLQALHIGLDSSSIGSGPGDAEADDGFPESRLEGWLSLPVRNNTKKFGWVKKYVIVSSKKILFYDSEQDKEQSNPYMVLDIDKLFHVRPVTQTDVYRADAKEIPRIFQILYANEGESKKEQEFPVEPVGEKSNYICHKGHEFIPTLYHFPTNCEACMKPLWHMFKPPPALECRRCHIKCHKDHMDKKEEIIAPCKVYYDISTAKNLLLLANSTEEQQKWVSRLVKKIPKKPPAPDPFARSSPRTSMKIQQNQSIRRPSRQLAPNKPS
# PKA inh – inhibitors of human protein kinase A; P17612; PKA Kemptide phosphorylation, Kinase-Glo ATP luminescence; inhibition, % at 6 µM; hit rate 0.1% among 65,000; AID 524;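 active = inhibition above the screen-wide mean inhibition plus 3 SD, cut at about 21% in these data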
# RORa activator – activates the human nuclear receptor RORA; P35398; activation, % at 10 µM; hit rate 1.5% among 65,000; CHO-K1 Gal4-RORA LBD luciferase reporter, luminescence; percent increase over mock-subtracted basal signal;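 active = activation above the mean of all tested compounds plus 3 SD, cut at about 49% in these data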;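 note: 0% = DMSO-treated RORA cells and 100% = added signal equal to DMSO minus mock-transfected cells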
# MMP-13 inhibitor – MMP13 (human) collagenase inhibition; MMP-13 fTHP FRET cleavage, Mca fluorescence; hit rate 0.07% among 65,000; P45452; inhibition, % at 4 µM; AID 570;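 active = inhibition above the mean of compound-free control plate wells plus 3 SD, cut at about 14% in these data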;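 note: 0% = DMSO wells and 100% = wells with reference MMP-13 inhibitor after basal subtraction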
# JNK3 blocker – inhibitors of human JNK3 kinase | P53779 | purified JNK3 kinase activity, HTS | inhibition, % at 8 µM | hit rate 0.61% among 60,000; in the data active = inhibition above about 17%;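 note: 0% = DMSO and 100% = reference inhibitor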
# SF1 activator – activators of human nuclear receptor SF-1 | activation, % at 10 µM | CHO-K1 Gal4-SF-1 LBD luciferase reporter; % increase over DMSO SF-1-specific signal | hit rate 1.9% among 65,000 | AID 522;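 active = activation above the mean activation of all tested compounds plus 3 SD, cut at about 50% in these data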
#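 Test system: CHO-K1 cells with Gal4–hSF-1 LBD chimera plus Gal4-driven luciferase; Input: 4,000 cells/well; Compound: 10 µM only; Times: 20 h compound treatment, 37 °C; Measured by: steady-glow luciferase luminescence, read after 15 min reagent incubation; Measure: percent activation versus DMSO; Control set: DMSO and mock-transfected background; Replicates: one test per compound.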
# * = called active by the depositor; · = no result given.
SMILES,ROCK2 inh,PKA inh,RORa activator,MMP-13 inhibitor,JNK3 blocker,SF1 activator
O=c1nc(NCc2ccco2)sc2ncccc12,4.0,7.2,-19.3,0.9,0.2,0.8
Cc1ccc2c(C)nc(NC3=NCN(C(C)C)CN3)nc2c1,3.6,-1.5,-12.1,4.2,1.6,-15.1
CC1(C2(O)CC(c3ccccc3)ON2)CCCCC1 (stereo not drawn),-10.1,0.6,-11.3,2.4,-0.2,4.6
Clc1ccc2nc(N3CCN(c4ccccc4)CC3)sc2c1,5.5,12.4,28.3,-6.2,0.4,71.6*
CNc1nc(OC)nc(N2CCOCC2)n1,0.8,-4.7,-25.5,-1.5,-5.2,-13.1
Cc1cc(NC(=O)CSc2nc(-c3ccc(F)cc3)cs2)no1,6.2,10.2,5.9,-0.1,-7.2,-10.4
CN=Cc1cc(-c2ccccc2)sc1O,4.5,9.8,26.7,5.6,-26.1,55.6*
Cc1csc(NC(=O)c2ccco2)n1,-0.2,1.4,32.4,-17.6,7.2,15.8
O=C1CCC(C(=O)NC2(C(=O)NC3CCCCC3)CCCCC2)N1 (stereo not drawn),·,4.6,6.9,-1.1,·,0.5
CCOC(=O)CC(=O)CSc1nnc2c(n1)[nH]c1ccccc12,-1.0,-3.7,44.7,0.6,4.3,53.2*
O=C(Oc1ccc(-c2ccccc2)cc1)N1CCOCC1,-0.3,-1.6,60.6*,-1.6,-0.7,43.1
c1ccc(-c2nnc(CSc3nnc(-c4cccs4)o3)o2)cc1,2.4,8.7,14.3,1.2,-2.3,6.3
Cc1ccc(NC(=O)C2C3CC4OC(=O)C2C4C3)cc1Cl (stereo not drawn),-0.2,1.4,-5.7,-0.8,-2.9,-3.0
Nc1nc(-c2nc3ccccc3[nH]2)cs1,-15.6,-3.2,7.1,-1.8,-1.7,23.1
O=C(Nc1ccc2c(c1)OCO2)c1c(F)cccc1F,0.3,2.7,25.3,2.8,2.8,57.6*
Cc1ccc(-c2ccc(=O)n(CC(=O)Nc3cccc(C(=O)N4CCN(C)CC4)c3)n2)cc1,·,7.2,-8.9,-1.9,·,-11.2
CCCc1nc(SCC(=O)Nc2cc(C)on2)c2ccccc2n1,-0.2,-1.4,-20.7,-0.5,20.6*,-19.5
c1ccc(CSc2nnc(-c3cccs3)o2)cc1,6.3,2.5,49.9*,1.5,-2.1,52.1*
COCc1nc(-c2ccc(-c3ccccc3)nc2OC)no1,·,-4.4,71.5*,-6.2,·,32.2
Cc1ccc2c(c1)nnn2C1CCN(CC(=O)Nc2ccccc2N2CCOCC2)CC1,8.0,6.2,2.7,-8.0,3.6,1.8
CSCCC1NC2(C(=O)Nc3c(C)cc(Cl)cc32)[C@@H]2C(=O)N(C3CCCC3)C(=O)[C@H]12 (stereo partly drawn),-1.6,4.9,12.5,0.8,-4.4,18.0
O=C(Nc1nccs1)c1ccc(COc2ccc(Cl)cc2)o1,4.1,-0.8,4.8,-4.4,3.2,29.3
COC(=O)C(C)n1cnc2c(cnn2-c2ccc(Cl)cc2)c1=O (stereo not drawn),1.2,1.9,46.7,-2.0,3.7,52.6*
COc1ccc(C)cc1NC(=O)CSc1nnc(-c2ccc(Br)cc2)o1,-3.7,4.1,8.0,0.1,3.4,-0.8
Nc1nc(-c2ccccc2)nn1C(=O)Cc1ccccc1,-11.1,1.5,-4.1,2.2,1.4,0.3
SMILES,ROCK2 inh,PKA inh,RORa activator,MMP-13 inhibitor,JNK3 blocker,SF1 activator
COc1nc(N)nc(N2CCOCC2)n1,0.1,-2.8,10.9,14.7*,4.0,-1.8
Cc1ccccc1N1C(=O)N(c2cccc(C(F)(F)F)c2)C2CS(=O)(=O)CC21 (stereo not drawn),4.7,13.1,-1.5,8.1,4.2,-10.0
CCOn1c(=O)c(-c2cc3ccccc3o2)[n+]([O-])c2ccccc21,7.6,9.0,60.0*,5.5,-0.9,97.4*
COC(=O)c1cccc(NC(=O)CSc2nc3cccnc3n2C)c1,4.1,2.5,81.5*,11.0,0.4,35.5
CN1CC(=O)N/C1=N\C(=O)Nc1ccc2c(c1)N(C)C(=O)CS2,·,4.6,-7.7,4.1,·,-4.3
O=C(Nc1nccs1)c1ccc(COc2ccccc2Br)o1,4.3,7.1,20.7,-2.2,8.0,60.2*
Fc1ccccc1CSc1nnc(-c2cccs2)o1,5.5,6.5,50.3*,-3.6,-0.1,92.0*
CCn1c(-c2cccc(Br)c2)n[nH]c1=S,6.2,13.0,13.3,0.0,-3.4,-5.2
O=c1c2ccccc2sn1-c1cc(S(=O)(=O)N2CCOCC2)ccc1N1CCOCC1,1.3,8.2,-12.3,-5.5,6.3,-9.7
CCOC(=O)CN(C(=O)CSc1nnc2c(n1)[nH]c1ccc(OC)cc12)c1ccc(F)cc1,-3.5,1.5,0.6,9.3,-3.7,15.3
COC(=O)c1cc(-c2ccc(Br)cc2)on1,-1.7,7.2,-21.1,3.0,6.9,23.4
N#C/C(C(=O)c1ccccc1)=C1/CCCCCN1,3.4,7.9,35.0,3.6,8.6,60.7*
COc1cc(SC)ccc1C(=O)Nc1ccc2c(c1)CCN2S(C)(=O)=O,-0.4,2.6,39.8,3.7,-3.5,4.9
Cc1ccc(S(=O)(=O)NCCCN2CCOCC2)c(C)c1,·,-3.4,-19.1,-2.4,·,-9.2
S=C(c1ccc(-c2cc(Cl)ccc2Cl)o1)N1CCOCC1,4.2,2.5,-2.6,0.1,-1.2,26.8
CCCn1c(SCC(=O)OCc2ccccc2)nc2c1c(=O)n(C)c(=O)n2C,3.3,9.1,-2.3,0.5,1.9,1.7
Cc1cc(NC(=O)COC(=O)c2n[nH]c3ccccc23)no1,3.2,10.0,4.5,-12.8,23.0*,31.7
CCOC(=O)CSc1nc2cc(C)cc(C)c2cc1C#N,2.2,7.8,17.2,1.8,3.4,33.1
Cc1ccc(C)c(CN2C(=O)C(C)Oc3ccc(C)cc32)c1 (stereo not drawn),-3.5,-1.4,-11.4,1.0,1.3,-5.9
CCc1ccc(NC(=O)c2cnc3n(c2=O)CCS3)cc1,0.7,-8.3,39.9,2.7,0.2,49.5*
c1ccc(N2CCN(c3nc4cc5c(cc4s3)OCO5)CC2)cc1,-0.3,-4.5,69.8*,4.1,3.7,54.6*
O=C(Nc1ccc2c(c1)OCO2)c1cccc(F)c1,-1.0,-4.3,52.0*,-7.0,5.6,20.6
O=C(c1ccccc1)c1c[nH]c2cc3c(cc2c1=O)OCCO3,·,2.5,40.4,3.6,·,50.0*
CCc1ccccc1NC(=O)c1cnc2n(c1=O)CCS2,3.1,6.3,17.5,1.9,5.0,18.3
c1c2c(cc3sc(N4CCCCC4)nc13)OCO2,-20.0,-8.6,-44.5,1.0,0.0,-8.1
CCC(C)(C)NC(=O)C(OC(=O)c1cc2sccc2n1C)c1ccc(OC)cc1 (stereo not drawn),4.0,8.6,-19.5,3.4,4.9,6.8
COc1ccc(NC(=O)c2cnc3n(c2=O)CCS3)cc1OC,1.7,3.5,15.4,1.8,1.9,9.1
C/C(NC(=O)c1ccccc1)=C1/C(=O)CC2C1C2(C)C (stereo not drawn),1.9,3.0,68.1*,1.6,0.4,30.1
COc1ccc(-c2cc(-c3ccc(OC)cc3)[nH]n2)cc1,0.1,2.6,65.3*,1.1,2.1,42.5
